The source of these data is ChEMBL document CHEMBL1126944, “Benzoquinazoline inhibitors of thymidylate synthase: enzyme inhibitory activity and cytotoxicity of some sulfonamidobenzoylglutamate and related derivatives” (J Med Chem, 1993).

Each structure is given as a SMILES string. Where only a bound is given, the exact number is not on record here.

For orientation: Ki means the equilibrium dissociation constant of an inhibitor or competing ligand from its target. A higher Ki goes with weaker binding. The Km is the concentration of substrate that gives half-maximal velocity. In general, Inhibition refers to the percentage by which the read-out fell short of the control. High values mean a strong effect, low ones a weak effect.

T1 sequence (P04818 whole entry): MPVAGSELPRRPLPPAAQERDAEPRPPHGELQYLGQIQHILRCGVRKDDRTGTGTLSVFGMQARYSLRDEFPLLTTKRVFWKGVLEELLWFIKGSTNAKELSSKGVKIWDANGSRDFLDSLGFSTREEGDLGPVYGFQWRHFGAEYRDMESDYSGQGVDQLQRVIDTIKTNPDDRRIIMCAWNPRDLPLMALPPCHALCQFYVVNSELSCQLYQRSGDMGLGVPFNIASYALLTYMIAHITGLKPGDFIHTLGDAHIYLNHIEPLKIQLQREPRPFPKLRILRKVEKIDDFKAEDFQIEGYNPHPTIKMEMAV

One series concerns the target T1, Thymidylate synthase (Homo sapiens, UniProt P04818). Kind of series: Inhibition of purified human thymidylate synthase (TS) isolated from an Escherichia coli harboring a plasmid with thy A gene cloned from SV40 transformed human fibroblast cells. Type of series: cell-free.
Settings: not given
The method in brief:
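Purified recombinant human TS, expressed in E. coli from a thyA gene cloned from SV40-transformed human fibroblasts. Inhibition was measured by a modified tritium-release assay. Ki was estimated by treating compounds as tight-binding noncompetitive inhibitors.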
`Nc1nc(O)c2c(ccc3ccc(NS(=O)(=O)c4ccc(C(=O)N[C@@H](CCC(=O)O)C(=O)O)cc4)cc32)n1` showed a Ki of 100 nM.

On to `Nc1nc(O)c2c(ccc3cc(S(=O)(=O)Nc4ccc(C(=O)N[C@@H](CCC(=O)O)C(=O)O)cc4)c(Br)cc32)n1`, for which the Ki came to 16400 nM.

As for `Nc1nc(O)c2c(ccc3ccc(Br)cc32)n1`, the inhibition constant (Ki) came to 20 nM.

The species entered for another series is Sus scrofa.
Assay: not given
The settings on record: Liver.
Regarding `Cc1nc(O)c2c(ccc3ccc(S(=O)(=O)Nc4ccc(C(=O)N[C@@H](CCC(=O)O)C(=O)O)cc4)cc32)n1`, the Km came out at 3.11 µM.

Tested on in another series: not listed separately
In words: Velocity compared to a control 50 uM aminopterin run on each test.
Settings: not given
The series is classed as ADME. A digest of the protocol:
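Substrate activity toward partially purified hog liver folylpolyglutamate synthetase. Velocity expressed as percent of a 50 µM aminopterin control included in every run.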
Consider `Nc1nc(O)c2c(n1)CCc1cc(Br)c(S(=O)(=O)Nc3ccc(C(=O)N[C@@H](CCC(=O)O)C(=O)O)cc3)cc1-2`, for which the Vm rel worked out at 28.9%.

In turn, `Cc1nc(O)c2c(ccc3c(S(=O)(=O)Nc4ccc(C(=O)N[C@@H](CCC(=O)O)C(=O)O)cc4)cccc32)n1` displayed a Vel rem of 55.2%.

Compound `Cc1nc2ccc3ccc(S(=O)(=O)Nc4ccc(C(=O)N[C@@H](CCC(=O)O)C(=O)O)cc4)cc3c2c(=O)[nH]1` came in with a Vm rel of 185%.

`Nc1nc(O)c2c(n1)CCc1ccc(S(=O)(=O)Nc3ccc(C(=O)N[C@@H](CCC(=O)O)C(=O)O)cc3)cc1-2`: the Vm rel was found to be 115%.

The compound `Nc1nc(O)c2c(n1)CCc1cc(S(=O)(=O)Nc3ccc(C(=O)N[C@@H](CCC(=O)O)C(=O)O)cc3)ccc1-2` had a Vm rel of 102%.

Consider `Cc1nc(O)c2c(n1)CCc1ccc(S(=O)(=O)Nc3ccc(C(=O)N[C@@H](CCC(=O)O)C(=O)O)cc3)cc1-2`, for which the Vm rel amounted to 109%.

Tested on in another series: not listed separately
Kind of series: Ratio of relative velocity to that of the Michaelis constant.
Settings: not given
In the case of `Cc1nc2ccc3ccc(S(=O)(=O)Nc4ccc(C(=O)N[C@@H](CCC(=O)O)C(=O)O)cc4)cc3c2c(=O)[nH]1`, the V/K is on record as 59.6.

The next series relates to MCF7. In words: Cell culture cytotoxicity (CCCT) of MCF-7 breast adenocarcinoma cells. Type of series: functional, Homo sapiens.
Settings: not given
A digest of the protocol: (§1)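 MCF-7 cells kept in folic acid-free RPMI 1640 with 10 nM (6R,S)-5-formyltetrahydrofolic acid as sole folate plus 10% charcoal-dialyzed FBS. MTT dye-reduction assay after continuous drug exposure for 96 h. Value is the concentration giving 50% reduction in growth rate.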
The compound `Nc1nc(O)c2c(ccc3ccc(Br)cc32)n1` came in with a CCCT of 10 µM.

A further series has as its target MOLT-4.
Assay: not given
Settings: not given
Compound `Cc1nc(O)c2c(ccc3ccc(S(=O)(=O)Nc4ccc(C(=O)N[C@@H](CCC(=O)O)C(=O)O)cc4)cc32)n1` registered a Ki of 4.9 µM.

The next series relates to SW480. Kind of series: Cell culture cytotoxicity of SW480 colon adenocarcinoma cells. Type of series: functional, Homo sapiens.
Settings: not given
A digest of the protocol:
(§2)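 SW480 or MOLT-4 cells grown in folic acid-free RPMI 1640 supplemented with 10 nM (6R,S)-5-formyltetrahydrofolic acid and 10% charcoal-dialyzed FBS. Continuous 72 h drug exposure, growth read by MTT tetrazolium dye reduction. Reported as the concentration halving growth rate.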
In turn, `Nc1nc(O)c2c(ccc3ccc(NS(=O)(=O)c4ccc(C(=O)N[C@@H](CCC(=O)O)C(=O)O)cc4)cc32)n1` came in with a CCCT of more than 100 µM.

As to `Nc1nc(O)c2c(ccc3cc(S(=O)(=O)Nc4ccc(C(=O)N[C@@H](CCC(=O)O)C(=O)O)cc4)c(Br)cc32)n1`, the CCCT was more than 50 µM.

For a further series, the target named is T1, Thymidylate synthase. Kind of series: Inhibitory activity against thymidylate synthase (TS). Particulars: read-out: I50.
Consider `C#CCN(Cc1ccc2nc(C)[nH]c(=O)c2c1)c1ccc(C(=O)N[C@@H](CCC(=O)O)C(=O)O)cc1`, for which the IC50 was […].

The next series concerns the target T1, Thymidylate synthase. Kind of series: Inhibition of purified human thymidylate synthase isolated from an Escherichia coli harboring thy A gene cloned from SV40 transformed human fibroblast cells.
Settings: not given
Type of series: cell-free.
`Cc1nc2ccc3ccc(S(=O)(=O)Nc4ccc(C(=O)N[C@@H](CCC(=O)O)C(=O)O)cc4)cc3c2c(=O)[nH]1` yielded a Ki of 5.5 nM.

Another series relates to MOLT-4. In words: Cell culture cytotoxicity of MOLT-4 T-cell leukemia cells. The series is classed as functional, Homo sapiens.
Settings: not given
A digest of the protocol:
as §2
The compound `Nc1nc(O)c2c(n1)CCc1ccc(S(=O)(=O)Nc3ccc(C(=O)N[C@@H](CCC(=O)O)C(=O)O)cc3)cc1-2` registered a CCCT of 2.4 µM.

For the compound `C#CCN(c1ccc(C(=O)N[C@@H](CCC(=O)O)C(=O)O)cc1)S(=O)(=O)c1ccc2c(c1)CCc1nc(N)nc(O)c1-2`, the CCCT is more than 50 µM.

With `Cc1nc(O)c2c(n1)CCc1ccc(S(=O)(=O)Nc3ccc(C(=O)N[C@@H](CCC(=O)O)C(=O)O)cc3)cc1-2`, the CCCT is 0.2 µM.

For the compound `Cc1nc(O)c2c(ccc3ccc(S(=O)(=O)Nc4ccc(C(=O)N[C@@H](CCC(=O)O)C(=O)O)cc4)cc32)n1`, the CCCT is 0.12 µM.

The next series relates to MOLT-4. In words: Inhibition constant against the transport of [3H]- methotrexate (MTX) by MOLT-4 T-cell. The series is classed as functional, Homo sapiens.
Settings: not given
A digest of the protocol:
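Uptake of [3H]methotrexate, a substrate of the reduced folate carrier, into MOLT-4 T-cell leukemia cells measured with and without compound. Inhibition constant derived against this transport.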
`Nc1nc(O)c2c(ccc3ccc(NS(=O)(=O)c4ccc(C(=O)N[C@@H](CCC(=O)O)C(=O)O)cc4)cc32)n1`: the Inhibition is recorded as 42%.

Compound `Nc1nc(O)c2c(ccc3cc(S(=O)(=O)Nc4ccc(C(=O)N[C@@H](CCC(=O)O)C(=O)O)cc4)c(Br)cc32)n1` yielded an Inhibition of 45%.

Another series relates to MCF7. Kind of series: Cell culture cytotoxicity of MCF-7 breast adenocarcinoma cells. The series is classed as functional, Homo sapiens.
Settings: not given
The method in brief:
as §1
The compound `Nc1nc(O)c2c(n1)CCc1cc(Br)c(S(=O)(=O)Nc3ccc(C(=O)N[C@@H](CCC(=O)O)C(=O)O)cc3)cc1-2` yielded a CCCT of more than 100 µM.

The compound `Cc1nc(O)c2c(ccc3c(S(=O)(=O)Nc4ccc(C(=O)N[C@@H](CCC(=O)O)C(=O)O)cc4)cccc32)n1` came in with a CCCT of 50 µM.

`Cc1nc(O)c2c(n1)CCc1ccc(S(=O)(=O)N(C)c3ccc(C(=O)N[C@@H](CCC(=O)O)C(=O)O)cc3)cc1-2` returned a CCCT of more than 50 µM.

For `Nc1nc(O)c2c(n1)CCc1ccc(S(=O)(=O)Nc3ccc(C(=O)N[C@@H](CCC(=O)O)C(=O)O)cc3)cc1-2`, the CCCT was determined as 0.65 µM.

Compound `Nc1nc(O)c2c(ccc3cc(S(=O)(=O)Nc4ccc(C(=O)N[C@@H](CCC(=O)O)C(=O)O)cc4)c(Br)cc32)n1` yielded a CCCT of more than 50 µM.

With `Cc1nc(O)c2c(n1)CCc1ccccc1-2`, the CCCT was more than 100 µM.

In turn, `Nc1nc(O)c2c(n1)CCc1cc(S(=O)(=O)Nc3ccc(C(=O)N[C@@H](CCC(=O)O)C(=O)O)cc3)ccc1-2` came in with a CCCT of 25 µM.

In the case of `C#CCN(c1ccc(C(=O)N[C@@H](CCC(=O)O)C(=O)O)cc1)S(=O)(=O)c1ccc2c(c1)CCc1nc(N)nc(O)c1-2`, the CCCT is more than 50 µM.

`Cc1nc(O)c2c(n1)CCc1ccc(S(=O)(=O)Nc3ccc(C(=O)N[C@@H](CCC(=O)O)C(=O)O)cc3)cc1-2` gave a CCCT of 0.65 µM.

The compound `Nc1nc(O)c2c(n1)CCc1ccccc1-2` registered a CCCT of more than 100 µM.

Compound `Cc1nc(O)c2c(ccc3ccccc32)n1` displayed a CCCT of more than 100 µM.

`Cc1nc(O)c2c(ccc3ccc(S(=O)(=O)Nc4ccc(C(=O)N[C@@H](CCC(=O)O)C(=O)O)cc4)cc32)n1`: the CCCT stood at 0.07 µM.

For another series, the system named is SW480. In words: Cell culture cytotoxicity of SW480 colon adenocarcinoma cells. The series is classed as functional, Homo sapiens.
Settings: not given
A digest of the protocol:
as §2
For the compound `Nc1nc(O)c2c(n1)CCc1cc(Br)c(S(=O)(=O)Nc3ccc(C(=O)N[C@@H](CCC(=O)O)C(=O)O)cc3)cc1-2`, the CCCT is more than 100 µM.

`Cc1nc(O)c2c(ccc3c(S(=O)(=O)Nc4ccc(C(=O)N[C@@H](CCC(=O)O)C(=O)O)cc4)cccc32)n1`: the CCCT was more than 100 µM.

For the compound `Cc1nc(O)c2c(n1)CCc1ccc(S(=O)(=O)N(C)c3ccc(C(=O)N[C@@H](CCC(=O)O)C(=O)O)cc3)cc1-2`, the CCCT was more than 50 µM.

Compound `Nc1nc(O)c2c(n1)CCc1ccc(S(=O)(=O)Nc3ccc(C(=O)N[C@@H](CCC(=O)O)C(=O)O)cc3)cc1-2` registered a CCCT of 7.9 µM.

With `C#CCN(c1ccc(C(=O)N[C@@H](CCC(=O)O)C(=O)O)cc1)S(=O)(=O)c1ccc2c(c1)CCc1nc(N)nc(O)c1-2`, the CCCT is more than 50 µM.

Turning to `Cc1nc(O)c2c(n1)CCc1ccc(S(=O)(=O)Nc3ccc(C(=O)N[C@@H](CCC(=O)O)C(=O)O)cc3)cc1-2`, the CCCT amounted to 4.1 µM.

`Cc1nc(O)c2c(ccc3ccc(S(=O)(=O)Nc4ccc(C(=O)N[C@@H](CCC(=O)O)C(=O)O)cc4)cc32)n1` yielded a CCCT of 2.4 µM.
